In the library only some 9.6% were active in any assay of this set; here they are far more common.
L major viab: inhibitors of Leishmania major promastigote growth; Leishmania major promastigotes, resazurin fluorescence viability; inhibition, % at 10 µM; hit rate 9% among 200,000; AID 1063; in the data active = inhibition above about 50%;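 note: promastigotes grown with compound for 44 hours at 28 °C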
BaF3 parental: reduces parental Ba/F3 cell viability, JAK2V617F counter-screen | CellTiter-Glo ATP luminescence | inhibition, % at 5.6 µM | hit rate 1.1% among 220,000;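 active = inhibition above a per-campaign cutoff, the mean inhibition of all tested compounds plus 3 SD, cut at about 27% in these data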;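 note: 0% = DMSO wells and 100% = JAK Inhibitor I control wells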
b-catenin transl: beta-catenin nuclear translocation modulation; AID 1665; HeLa beta-catenin nuclear translocation, immunofluorescence imaging; nuclear translocation activity, % at 5 µM; hit rate 0.3% among 190,000;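 active = nuclear translocation activity above 50% at 5 µM, with a well cell count of 50 or more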;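 note: per-cell ratio of nuclear to cytoplasmic median beta-catenin stain intensity; plate controls were DMSO negative control for no effect and GSK-3 inhibitor IX positive control for full effect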
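Test system: human HeLa cells, endogenous beta-catenin. Times: 24 h compound exposure, 37°C. Measured by: beta-catenin immunofluorescence imaging with DAPI.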
Ba/F3 V617F tox: reduce viability of Ba/F3 cells dependent on JAK2V617F; inhibition, % at 5.6 µM; AID 1446; hit rate 1.1% among 220,000; Ba/F3 EpoR-JAK2V617F viability, ATP luminescence;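 active = inhibition above the campaign mean plus 3 SD over all tested compounds, cut at about 24% in these data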;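 note: cytokine-independent growth of Ba/F3 cells driven by EpoR plus mutant JAK2; 0% = DMSO-treated cells and 100% = JAK inhibitor I control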
APP 5UTR inh: APP translation inhibition; SH-SY5Y APP 5'UTR-luciferase reporter, luminescence; inhibition, % at 2 µM; hit rate 0.82% among 190,000; AID 1285;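 active = inhibition above a set limit, derived from the sample mean plus 3 SD, cut at about 45% in these data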
MT stabilizer: microtubule stabilizers in HeLa cells. HeLa tubulin immunostaining HCS, 24 h; share of cells brighter than vehicle mean+2SD. % tubulin-high responders, % at 10 µM. hit rate 0.83% among 200,000;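 active = plate Z-score above 3 for both tubulin-high and condensed-nucleus cell shares, with cell loss under 80%, at 10 µM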;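 note: anti alpha tubulin signal scored within the nucleus-defined area of each cell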
Active calls of the source: *; · = no result shown.

SMILES | L major viab | BaF3 parental | b-catenin transl | Ba/F3 V617F tox | APP 5UTR inh | MT stabilizer
c1cnc2ccc(C(c3nnnn3C3CCCC3)N3CCN4CCCC4C3)cc2c1 (centres undefined) | 52.0* | -0.7 | -2.7 | -1.8 | -11.8 | 1.4
CC(C)c1ccc(CN(C)CC(O)c2ccccc2)cc1 (centres undefined) | 74.7* | 2.3 | -2.2 | 0.0 | -32.1 | 2.5
COc1ccc(-n2nnc3c(SCC(=O)Nc4ccccc4F)ncnc32)cc1 | -5.6 | 3.3 | -2.0 | -2.8 | 12.5 | 3.6
CCOCC(=O)Nc1ccccc1C(=O)O | -7.1 | -0.1 | -0.3 | -3.0 | 4.8 | 3.3
Cc1ccc(CNc2ncc(-c3ccccc3)n2C)o1 | 4.4 | 0.3 | -0.7 | -2.8 | -25.3 | 3.1
COC(=O)c1cccc(-c2ccc(C(c3c(C)[nH][nH]c3=O)c3c(C)[nH][nH]c3=O)o2)c1 | 92.4* | 5.8 | -0.6 | -0.1 | -5.9 | 1.9
O=c1c(Cl)c(NCc2ccccc2)cnn1C12CC3CC(CC(C3)C1)C2 | 92.6* | 6.8 | · | 0.0 | -14.5 | 3.1
COC(=O)[C@@H]1CCCN1Cc1c(C(=O)N2CCCCC2)nc2c(C)cccn12 | -5.3 | -0.4 | -0.2 | -1.3 | -1.7 | 1.7
O=C(c1ccc(Cl)cc1)C1CCCN(Cc2cnn(-c3ccccc3)c2)C1 (centres undefined) | 84.2* | -1.2 | 1.1 | -4.8 | -2.7 | 1.2
Cc1cc(NCc2ccccc2)nc2ccccc12 | 53.3* | 4.3 | -3.0 | -1.2 | 26.6 | 4.6
N#Cc1c(NC(=O)COC(=O)c2ccc(S(=O)(=O)N3CCCC3)cc2)sc2c1CCCCC2 | -10.2 | 1.4 | -1.2 | -2.4 | 2.9 | 9.7
COc1cc(CNCc2ccccc2)cc(Cl)c1OC | 65.6* | 7.0 | 0.7 | 2.7 | 5.8 | 2.3
Cc1ccc(S(=O)(=O)N(C)c2c(C)ccc(S(=O)(=O)Nc3ccncc3)c2C)cc1 | -5.0 | 1.3 | 1.8 | -2.0 | -9.9 | 3.7
Cc1ccc(C(c2nnnn2Cc2cccs2)N2CCN(Cc3ccc4c(c3)OCO4)CC2)cc1 (centres undefined) | 78.0* | 1.2 | -0.1 | -2.3 | 3.9 | 3.4
Cc1ccc(N=Nc2c(N)[nH]n3c(=O)c4c(nc23)CCCC4)cc1 | 46.0 | 1.1 | 1.7 | -2.4 | 4.5 | 24.3*
NC(=NCCc1ccc(Cl)cc1)NS(=O)(=O)c1ccc(F)cc1 | 1.8 | 11.3 | 0.9 | 6.6 | -5.9 | 3.4
CCN(CC)S(=O)(=O)c1ccc(/C=C/C(=O)Nc2cccc(F)c2)cc1 | 11.2 | 8.2 | -1.4 | 4.8 | -32.9 | 3.1
CCCN1CNC(=S)N(c2cccc(C)c2)C1 | · | 0.7 | -3.4 | -3.4 | · | ·
CC(NS(=O)(=O)c1ccc(CCC(=O)NCc2cccnc2)cc1)c1ccccc1 (centres undefined) | 73.6* | 4.8 | · | 1.3 | -21.1 | 3.6
CCCCNc1ccccc1C(=O)OCC(=O)Nc1ccc(S(N)(=O)=O)cc1 | 78.3* | 3.8 | -2.6 | 2.2 | -6.2 | 2.3
O=C1CC(=O)N2N=C(c3ccc([N+](=O)[O-])cc3)SC2=N1 | -3.7 | 2.3 | 1.3 | -2.3 | 0.6 | 4.5
COC(=O)c1ccccc1NC(=S)N(Cc1ccc2c(c1)OCO2)Cc1cc2ccc(OC)cc2[nH]c1=O | 58.1* | 5.0 | -1.0 | 0.4 | 25.3 | 2.3
C=CCNc1nc(C)c(C(C)=O)cc1C#N | -2.0 | 4.3 | 2.5 | -2.8 | · | 1.2
CCOC(=O)/C(=C/C=C1\Sc2cc(C)c(C)cc2N1CC)C(C)=O | 9.5 | 9.0 | -0.3 | 6.6 | -26.3 | 2.0
CCC(=O)c1ccc(OCCN2CCOCC2)cc1 | -3.8 | 2.3 | -0.1 | -0.5 | 7.8 | 4.8
SMILES | L major viab | BaF3 parental | b-catenin transl | Ba/F3 V617F tox | APP 5UTR inh | MT stabilizer
O=C(c1ccc(Cn2c(=O)[nH]c3ccccc3c2=O)cc1)N1CCN(c2ccccn2)CC1 | 43.8 | 3.0 | -2.1 | 1.9 | -8.4 | 1.9
CSc1sc2ccccc2[n+]1CCCS(=O)(=O)[O-] | 35.1 | 2.6 | -1.8 | -2.0 | 0.3 | 1.3
COc1ccc(NCC(=O)Nc2ccc(Cl)cc2C)c(OC)c1 | 99.0* | 4.8 | 0.8 | 6.6 | 5.2 | 5.8
COc1ccc(-c2c(-c3ccc(OCC(=O)NN)cc3O)n[nH]c2C)cc1 | · | -3.1 | 2.6 | 0.5 | · | ·
O=C(NNS(=O)(=O)c1ccc2ccccc2c1)C1CCN(Cc2ccccc2)CC1 | 42.2 | 13.0 | · | 0.3 | -19.6 | 1.6
CCN(CC)S(=O)(=O)c1ccc2c(c1)N(CC(=O)NCc1ccccn1)C(=O)CO2 | · | -1.0 | -0.3 | 3.5 | · | ·
COc1ccc(CC(=O)O/N=C(\N)Cc2ccc(OC)c(OC)c2)cc1 | 91.9* | 1.0 | · | -7.4 | 13.2 | 2.2
